Results on two molecules are retold here after ChEMBL document CHEMBL4706621, “An attempt to chemically state the cross-talk between monomers of COX homodimers by double/hybrid inhibitors mofezolac-spacer-mofezolac and mofezolac-spacer-arachidonic acid” (Eur J Med Chem, 2021).

In data set [1] the target is T1, Prostaglandin G/H synthase 2 (Homo sapiens) (UniProt P35354).
T1 sequence (whole entry): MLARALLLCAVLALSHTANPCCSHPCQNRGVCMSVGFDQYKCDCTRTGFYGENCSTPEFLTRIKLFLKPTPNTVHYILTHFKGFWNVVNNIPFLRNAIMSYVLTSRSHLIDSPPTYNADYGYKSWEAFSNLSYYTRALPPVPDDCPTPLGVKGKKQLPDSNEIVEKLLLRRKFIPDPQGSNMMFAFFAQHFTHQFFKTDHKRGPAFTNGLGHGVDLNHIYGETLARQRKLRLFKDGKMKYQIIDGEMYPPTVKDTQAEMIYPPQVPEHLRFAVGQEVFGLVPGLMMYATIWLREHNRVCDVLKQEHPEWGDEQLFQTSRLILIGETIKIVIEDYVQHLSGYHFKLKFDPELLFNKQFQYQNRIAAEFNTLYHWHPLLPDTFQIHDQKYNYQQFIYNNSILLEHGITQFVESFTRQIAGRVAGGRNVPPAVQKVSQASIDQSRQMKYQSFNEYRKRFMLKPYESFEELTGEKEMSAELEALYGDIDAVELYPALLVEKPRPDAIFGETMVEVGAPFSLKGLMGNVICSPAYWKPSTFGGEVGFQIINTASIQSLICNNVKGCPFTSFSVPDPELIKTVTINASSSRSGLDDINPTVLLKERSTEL
Briefly: Inhibition of human COX-2 assessed as peroxidase activity using arachidonic acid as substrate at 50 uM by colorimetric method. Put shortly: (§1)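 Colorimetric COX inhibitor screening kit measuring cyclooxygenase peroxidase activity on arachidonic acid substrate, read as oxidized TMPD at 590 nm. Compound stocks are made in DMSO. IC50 is the mean of at least three independent measurements. Percent inhibition is taken at the highest final inhibitor concentration, 50 µM.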

Data set [2] in a line: Genotoxicity in Salmonella typhimurium TA102 at 10 to 500 uM by AMES test. To be noted: salmonella enterica subsp. enterica serovar typhimurium, dose 10-500 µM. The class given is toxicity. Put shortly: (§2)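 Ames reverse mutation to histidine prototrophy using S. typhimurium TA97, TA98, TA100 and TA102. Compounds are dissolved in DMSO and tested at 10, 100 and 500 µM.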
Data set [3] deals with T2, Prostaglandin G/H synthase 2 (Homo sapiens, UniProt P35354).
T2 sequence (P35354 whole entry): T1 sequence (whole entry)
Put plainly: Inhibition of human COX-2 assessed as peroxidase activity using arachidonic acid as substrate by colorimetric method. In short, it runs like this: as §1

For data set [4], the target named is T3, Prostaglandin G/H synthase 1 (Ovis aries) (UniProt P05979).
T3 sequence (whole entry): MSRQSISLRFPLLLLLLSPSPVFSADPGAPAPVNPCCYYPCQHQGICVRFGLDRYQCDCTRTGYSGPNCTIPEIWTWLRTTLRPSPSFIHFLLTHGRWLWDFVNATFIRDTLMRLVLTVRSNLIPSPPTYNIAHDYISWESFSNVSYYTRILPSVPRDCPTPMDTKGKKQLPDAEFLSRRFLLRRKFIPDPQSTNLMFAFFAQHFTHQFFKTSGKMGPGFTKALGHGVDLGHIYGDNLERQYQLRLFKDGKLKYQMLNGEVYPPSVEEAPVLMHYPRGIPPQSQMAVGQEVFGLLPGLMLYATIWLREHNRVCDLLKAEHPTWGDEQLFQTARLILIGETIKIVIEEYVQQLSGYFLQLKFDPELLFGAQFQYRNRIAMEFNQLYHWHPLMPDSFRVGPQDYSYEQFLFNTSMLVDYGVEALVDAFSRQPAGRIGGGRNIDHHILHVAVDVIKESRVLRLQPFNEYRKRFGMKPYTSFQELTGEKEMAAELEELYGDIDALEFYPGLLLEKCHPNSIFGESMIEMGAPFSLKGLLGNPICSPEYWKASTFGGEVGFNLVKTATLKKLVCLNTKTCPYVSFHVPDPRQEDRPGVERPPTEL
Put plainly: Inhibition of ovine COX-1 assessed as peroxidase activity using arachidonic acid as substrate at 50 uM by colorimetric method. Put shortly:
as §1

Data set [5] has as its system Plasma. Briefly: Anticoagulant activity in human plasma assessed as prothrombin time at 100 uM. The class given is functional. In short, it runs like this: (§3)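 Human platelet-poor plasma from whole blood (n=3) by differential centrifugation, run on a coagulation analyzer. Compounds at 100 µM incubated with plasma 15 min at room temperature, then 2 min at 37 °C. For aPTT, cephalin is added for 2 min and clotting is started with 0.025 M CaCl2. For PT, PBS is added for 3 min and clotting is started with calcium thromboplastin. Clotting time is read in seconds at 37 °C. Negative control is 1% DMSO; positive control is 100 µM rivaroxaban.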

For data set [6], the system named is Vero. Briefly: Cytotoxicity against African green monkey Vero cells at 10 uM measured after 48 hrs by MTT assay relative to control. The class given is cell-based. Particulars: chlorocebus sabaeus. Put shortly: (§4)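 Vero cells grown at 37 °C in 5% CO2 in medium with 10% inactivated FBS. Cells seeded at 3.2×10^4 per well and grown 24 h, then exposed to compounds for 48 h (n = 4). Control is DMEM with 10% FBS and 1% DMSO. MTT (2.5 mg/mL solution) is added for 3 h, formazan is dissolved in DMSO and absorbance is read at 570 nm. Viability is given as % of untreated cells, mean ± SD.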

The nature of data set [7]: Genotoxicity in Salmonella typhimurium TA100 at 10 to 500 uM by AMES test. To be noted: salmonella enterica subsp. enterica serovar typhimurium, dose 10-500 µM. The class given is toxicity. Put shortly: as §2
The test system of data set [8] is Vero. Briefly: Cytotoxicity against African green monkey Vero cells at 100 uM measured after 48 hrs by MTT assay relative to control. The class given is cell-based. Particulars: chlorocebus sabaeus. In short, it runs like this: as §4
Data set [9] is described as follows: Hemolytic activity against human erythrocytes assessed as hemolysis incubated for 3 hrs by spectrophotometric analysis relative to control. The class given is ADME, cell-based, Erythrocyte. To be noted: read-out: Activity. Put shortly: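 Citrated human blood (n=3) centrifuged at 2500 rpm for 15 min. The erythrocyte pellet is washed three times and resuspended in PBS pH 7.4. Compounds are incubated with the erythrocytes for 3 h at 37 °C. After centrifugation, released hemoglobin is read at 540 nm. Controls are 1% DMSO (negative) and 1% Triton X-100 (positive). Below 10% counts as non-hemolytic.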

A short description of data set [10]: Genotoxicity in Salmonella typhimurium TA97 at 10 to 500 uM by AMES test. The class given is toxicity. Particulars: salmonella enterica subsp. enterica serovar typhimurium, dose 10-500 µM. Put shortly:
as §2

The nature of data set [11]: Mutagenicity in Escherichia coli PQ37 at 10 to 500 uM by SOS-chromotest. The class given is toxicity. To be noted: dose 10-500 µM. In short, it runs like this: (§5)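 SOS chromotest spot assay with E. coli PQ35 and PQ37. An overnight culture is diluted in LB and grown at 37 °C to 2×10^8 bacteria/mL. Then 0.1 mL is mixed in top agar and poured on M63 plates. 10 µL of compound in DMSO (10, 100 or 500 µM) is spotted centrally and plates are incubated overnight at 37 °C. A blue ring around the inhibition zone indicates genotoxicity. Run in triplicate with 4-NQO as positive control.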

For data set [12], the target named is T4, Prostaglandin G/H synthase 1 (Ovis aries, UniProt P05979).
T4 sequence (P05979 whole entry): T3 sequence (whole entry)
Briefly: Inhibition of ovine COX-1 assessed as peroxidase activity using arachidonic acid as substrate by colorimetric method. Put shortly:
as §1

Data set [13] is described as follows: Genotoxicity in Salmonella typhimurium TA98 at 10 to 500 uM by AMES test. In kind it is toxicity. To be noted: salmonella enterica subsp. enterica serovar typhimurium, dose 10-500 µM. Put shortly:
as §2

Data set [14] can be described thus: Selectivity index, ratio of IC50 for human COX-2 to IC50 for ovine COX-1. Put shortly: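 Selectivity index is calculated as COX-2 IC50 divided by COX-1 IC50, each taken from the colorimetric TMPD peroxidase assay with arachidonic acid substrate.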
Data set [15] has as its system Plasma. Briefly: Antiplatelet activity in human platelet-rich plasma assessed as inhibition of arachidonic acid-induced platelet aggregation by turbidimetric method. In kind it is functional. In short, it runs like this:
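Platelet-rich and platelet-poor plasma prepared from human whole blood (n=3) by differential centrifugation. Compounds pre-incubated in PRP for 2 min, then aggregation is induced with 500 µM arachidonic acid and followed turbidimetrically in an aggregometer. IC50 is determined from several concentrations, in triplicate. Acetylsalicylic acid is the positive control; 1% DMSO vehicle is the negative control.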

The nature of data set [16]: Mutagenicity in Escherichia coli PQ35 at 10 to 500 uM by SOS-chromotest. Particulars: dose 10-500 µM. In kind it is toxicity. In short, it runs like this:
as §5

In data set [17] the test system is Plasma. Put plainly: Anticoagulant activity in human plasma assessed as activated partial thromboplastin time at 100 uM. The class given is functional. In short, it runs like this: as §3

pIC50: −log10 of the molar value.

A word on the inhibition: it is how much of the control response was suppressed. By pIC50 is commonly meant the IC50 on a negative log10 scale, so that one unit is a factor of ten. Take `CCCCC/C=C\C/C=C\C/C=C\C/C=C\CCCC(=O)Nc1ccc(-c2ccc(NC(=O)Cc3onc(-c4ccc(OC)cc4)c3-c3ccc(OC)cc3)cc2)cc1`: the inhibition came out at 60% in data set [1] and 50% in data set [4]. The Activity result in data set [2] is “Non-Toxic”; in the data set on Vero [6], 94%; in [7], “Non-Toxic”; with Vero [8] it was 84%; in data set [10], “Non-Toxic”; in [11], “Non-Toxic”. For the same molecule, the Activity result in data set [13] and in data set [16] was “Non-Toxic” throughout. Moreover, the pIC50 in data set [3] was 7.05; in [12], 4.77; in the data set on Plasma [15], 6.12. The PT with Plasma [5] worked out at 14.6 s. Also, the hemolysis at 3 h in [9] amounted to 0.14%. Also, the Ratio IC50 in data set [14] turned out to be 0.005. Further, the APTT with Plasma [17] was 48 s.
Turning to `COc1ccc(-c2noc(CC(=O)Nc3ccc(NC(=O)Cc4onc(-c5ccc(OC)cc5)c4-c4ccc(OC)cc4)cc3)c2-c2ccc(OC)cc2)cc1`, the Activity result was “Non-Toxic” in data set [2]; 98% in the data set with Vero [6]; “Non-Toxic” in data set [7]; 97% in the data set on Vero [8]; “Non-Toxic” in [10]; “Non-Toxic” in data set [11]. Also, the Activity entry in data set [13] and in data set [16] was “Non-Toxic” in each case. In addition, the pIC50 in [3] was below 4.30; in data set [12], 6.82; in the data set with Plasma [15], 6.04. In data set [4], the inhibition came out at 85%. Further, the PT with Plasma [5] was 15.5 s. In addition, in [9], the hemolysis at 3 h came out at 0%. In [14], the Ratio IC50 is above 333. In addition, the APTT in the data set with Plasma [17] is 47.5 s.
